The values that follow come from ChEMBL document CHEMBL1649261, “Pharmacodynamic profile of tigecycline against methicillin-resistant Staphylococcus aureus in an experimental pneumonia model” (Antimicrob Agents Chemother, 2009).

In brackets after ≈: the same amount, converted by molar mass.

Usually MIC stands for the lowest concentration found to suppress growth. The low end stands for greater potency, the high end for weaker potency.

Common to all, as to type: functional
In test [1] the test system is Staphylococcus aureus. In words: Antibacterial activity against community-acquired methicillin-resistant Staphylococcus aureus 156 by microdilution method. In a few lines: (§1)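 Tigecycline MIC measured in triplicate by broth microdilution following CLSI guidelines. Isolates were stored at −80°C in skim milk and subcultured twice on blood agar before testing.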
Test [2] relates to Staphylococcus aureus. The test is described as follows: Antibacterial activity against hospital-acquired methicillin-resistant Staphylococcus aureus 56 by microdilution method. The gist of the method:
as §1
(In general: Broth dilution looks for growth in wells or tubes with falling amounts of substance.)

Test [3] concerns Staphylococcus aureus. The test is described as follows: Antibacterial activity against hospital-acquired methicillin-resistant Staphylococcus aureus 152 by microdilution method. In a few lines: as §1
In test [4] the test system is Staphylococcus aureus. In words: Antibacterial activity against methicillin-susceptible Staphylococcus aureus ATCC 29213 by microdilution method. In a few lines:
as §1

The subject of test [5] is Staphylococcus aureus. The test is described as follows: Antibacterial activity against community-acquired methicillin-resistant Staphylococcus aureus 144 by microdilution method. The gist of the method:
as §1

Test [6] deals with Staphylococcus aureus. The test is described as follows: Antibacterial activity against community-acquired methicillin-resistant Staphylococcus aureus 147 by microdilution method. In a few lines: as §1

For the compound `CCC[C@@H]1C[C@@H](C(=O)N[C@@H]([C@H]2O[C@H](SC)[C@H](O)[C@@H](O)[C@H]2O)[C@H](C)Cl)N(C)C1` [CLINDAMYCIN], the MIC against Staphylococcus aureus [1] is no more than 0.5 µg/mL; against Staphylococcus aureus [2] it was 0.25 µg/mL (≈ 0.588 µM); with Staphylococcus aureus [3], 0.125 µg/mL (≈ 0.294 µM); in the test with Staphylococcus aureus [4] it was 0.125 µg/mL (≈ 0.294 µM); with Staphylococcus aureus [5], greater than 16 µg/mL; in the test on Staphylococcus aureus [6] it was 0.125 µg/mL (≈ 0.294 µM).
Consider `C[C@H]1c2cccc(O)c2C(=O)C2=C(O)[C@]3(O)C(=O)C(C(N)=O)=C(O)[C@@H](N(C)C)[C@@H]3[C@@H](O)[C@@H]21.O` [DOXYCYCLINE], for which the minimum inhibitory concentration (MIC) with Staphylococcus aureus [2] came out at 8 µg/mL; against Staphylococcus aureus [3], 0.5 µg/mL; in the test on Staphylococcus aureus [4] it was 0.5 µg/mL; in the test with Staphylococcus aureus [5] it was 0.5 µg/mL; in the test on Staphylococcus aureus [6], 2 µg/mL.
Take `CC[C@H]1OC(=O)[C@H](C)[C@@H](O[C@H]2C[C@@](C)(OC)[C@@H](O)[C@H](C)O2)[C@H](C)[C@@H](O[C@@H]2O[C@H](C)C[C@H](N(C)C)[C@H]2O)[C@](C)(O)C[C@@H](C)C(=O)[C@H](C)[C@@H](O)[C@]1(C)O` [ERYTHROMYCIN]: the MIC is greater than 32 µg/mL with Staphylococcus aureus [1]; 32 µg/mL (≈ 43.6 µM) in the test on Staphylococcus aureus [2]; 1 µg/mL (≈ 1.36 µM) in the test on Staphylococcus aureus [3]; 1 µg/mL (≈ 1.36 µM) in the test on Staphylococcus aureus [4]; greater than 32 µg/mL in the test on Staphylococcus aureus [5]; greater than 32 µg/mL against Staphylococcus aureus [6].
With `C[C@H]1COc2c(N3CCN(C)CC3)c(F)cc3c(=O)c(C(=O)O)cn1c23.C[C@H]1COc2c(N3CCN(C)CC3)c(F)cc3c(=O)c(C(=O)O)cn1c23.O` [LEVOFLOXACIN], the MIC against Staphylococcus aureus [2] was 0.25 µg/mL; with Staphylococcus aureus [3], 0.25 µg/mL; in the test on Staphylococcus aureus [4] it was 0.25 µg/mL; against Staphylococcus aureus [5], 0.5 µg/mL; in the test on Staphylococcus aureus [6], 8 µg/mL.
In turn, `CC(=O)NC[C@H]1CN(c2ccc(N3CCOCC3)c(F)c2)C(=O)O1` [LINEZOLID] registered a minimum inhibitory concentration (MIC) with Staphylococcus aureus [2] of 8 µg/mL (≈ 23.7 µM).
